ChEMBL document CHEMBL5724801, “EUbOPEN Chemogenomics Library - Multiplex” (2024)
Where “and” joins values, the source holds several entries; their conditions need not be identical. Equal entries are not always repeated.

Test system: Fibroblast
Assay: Multiplex assay against human fibroblast
Format: toxicity, cell-based
How it was run: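 On a CQ1 microscope at 37°C and 5% CO2, live cells were imaged after compound addition. They had been stained at seeding with Hoechst33342, BioTracker Green Microtubule Cytoskeleton Dye, MitoTracker Red and Annexin V Alexa Fluor 680. CellPathfinder machine-learning gating assigned cells to Hoechst high-intensity objects or normal cells, normal cells to healthy, pyknosed or fragmented nuclei, and pyknosed cells to mitotic or apoptotic. Tubulin, mitochondrial-mass and membrane-permeability phenotypes are per cents of healthy-nucleus cells.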

[1] = 12 h, 1 µM, compound concentration 1 uM
[2] = 12 h, 10 µM, compound concentration 10 uM
[3] = 24 h, 1 µM, compound concentration 1 uM
[4] = 24 h, 10 µM, compound concentration 10 uM
[5] = 48 h, 1 µM, compound concentration 1 uM
[6] = 48 h, 10 µM, compound concentration 10 uM

## Oc1c(CN2CCN(c3ccccn3)CC2)cc(Cl)c2cccnc12
[1]
  Population Apoptotic (%): 73% and 57%
  Population Fragmented Nuclei (%): 17% and 27%
  Population Healthy Nuclei (%): 68% and 54%
  Population Hoechst High Intensity Objects (%): 4% and 5%
  Population Membrane Permeable-Phenotype (%): 1% and 8%
  Population Mitochondria Different-Phenotype (%): 0% and 6%
  Population Mitotic Cells (%): 26% and 42%
  Population Normal (%): 95% and 94%
  Population Pyknosed Nuclei (%): 14% and 18%
  Population Tubulin-Different-Phenotype (%): 27% and 43%
  Total Cell Count: 168 and 152
[2]
  Population Apoptotic (%): 41% and 33%
  Population Fragmented Nuclei (%): 17% and 25%
  Population Healthy Nuclei (%): 54% and 58%
  Population Hoechst High Intensity Objects (%): 5% and 2%
  Population Membrane Permeable-Phenotype (%): 0% and 2%
  Population Mitochondria Different-Phenotype (%): 25% and 9%
  Population Mitotic Cells (%): 58% and 66%
  Population Normal (%): 94% and 97%
  Population Pyknosed Nuclei (%): 27% and 16%
  Population Tubulin-Different-Phenotype (%): 67% and 62%
  Total Cell Count: 130 and 131
[3]
  Population Apoptotic (%): 50% and 45%
  Population Fragmented Nuclei (%): 19% and 29%
  Population Healthy Nuclei (%): 67% and 56%
  Population Hoechst High Intensity Objects (%): 3% and 5%
  Population Membrane Permeable-Phenotype (%): 0% and 8%
  Population Mitochondria Different-Phenotype (%): 3% and 7%
  Population Mitotic Cells (%): 50% and 55%
  Population Normal (%): 96% and 94%
  Population Pyknosed Nuclei (%): 13%
  Population Tubulin-Different-Phenotype (%): 30% and 47%
  Total Cell Count: 174 and 153
[4]
  Population Apoptotic (%): 89% and 56%
  Population Fragmented Nuclei (%): 26% and 35%
  Population Healthy Nuclei (%): 46% and 41%
  Population Hoechst High Intensity Objects (%): 0% and 2%
  Population Membrane Permeable-Phenotype (%): 1%
  Population Mitochondria Different-Phenotype (%): 15% and 11%
  Population Normal (%): 100% and 97%
  Population Pyknosed Nuclei (%): 27% and 22%
  Population Tubulin-Different-Phenotype (%): 57% and 68%
  Total Cell Count: 139 and 134
[5]
  Population Apoptotic (%): 54% and 70%
  Population Fragmented Nuclei (%): 17% and 25%
  Population Healthy Nuclei (%): 67% and 66%
  Population Hoechst High Intensity Objects (%): 5% and 0%
  Population Membrane Permeable-Phenotype (%): 1% and 4%
  Population Mitochondria Different-Phenotype (%): 1% and 4%
  Population Mitotic Cells (%): 45% and 30%
  Population Normal (%): 94% and 99%
  Population Pyknosed Nuclei (%): 14% and 7%
  Population Tubulin-Different-Phenotype (%): 35% and 37%
  Total Cell Count: 158 and 137
[6]
  Population Apoptotic (%): 85% and 78%
  Population Fragmented Nuclei (%): 31% and 34%
  Population Healthy Nuclei (%): 32% and 41%
  Population Hoechst High Intensity Objects (%): 2%
  Population Membrane Permeable-Phenotype (%): 0% and 1%
  Population Mitochondria Different-Phenotype (%): 9% and 7%
  Population Mitotic Cells (%): 14% and 21%
  Population Normal (%): 97%
  Population Pyknosed Nuclei (%): 35% and 24%
  Population Tubulin-Different-Phenotype (%): 38% and 65%
  Total Cell Count: 137
